Published values pooled from the literature.
Compare with care: the assays were run in different laboratories.
Target: Transient receptor potential cation channel subfamily M member 6 (TRPM6, Homo sapiens, UniProt Q9BX84)

CCCCN(CCCC)C(=O)CN1C[C@H](c2cc(OC)c3c(c2)OCO3)[C@@H](C(=O)O)[C@@H]1CC(C)(C)CCC
remaining binding (cell-free assay; competition with immobilised ligand; 1 µM): 91.6%

O=C(NCCCN1CCOCC1)c1ccc(Nc2nccc(-c3cc4ccccc4s3)n2)cc1
remaining binding (binding; competition with immobilised ligand; 1 µM): 100%

CN(C)c1nccc(-c2cnn3ncccc23)n1
remaining binding (binding; 1 µM): 100%

O=C(c1ccc(Nc2ncc(Cl)c(-c3ccc(Cl)s3)n2)cc1)N1CCC(N2CCCC2)CC1
remaining binding (binding; competition with immobilised ligand; 1 µM): 100%

O=C(O)[C@H]1[C@H](Cn2nnc3ccccc3c2=O)CC[C@@H]1C(=O)c1ccc(OCCC2CCOCC2)cc1
remaining binding (cell-free assay; competition with immobilised ligand; 1 µM): 100%

FC(F)(F)Oc1cccc(-c2cnc3ccc(-c4ccncc4)nn23)c1
remaining binding (binding; competition with immobilised ligand; 5 µM): 84%

CN(c1nccc(-c2cnn3ncccc23)n1)C1CC1
remaining binding (binding; 1 µM): 100%

C[C@@H](c1ccc(-n2cnc3c(N)ncnc32)cc1)N1CCc2nn(C)c(Cc3ccccc3)c2C1=O
remaining binding (binding; competition with immobilised ligand; 0.1 µM): 76%

C[C@H](c1ccc(F)cc1)N(Cc1cccc(C(=O)O)c1)C(=O)c1cnc2ccccc2c1
remaining binding (cell-free assay; competition with immobilised ligand; 1 µM): 100%

C[C@H]1CCN(c2nccc(-c3cnn4ncccc34)n2)C1
remaining binding (binding; 1 µM): 94%

CCN1CCN(Cc2ccc(C(=O)Nc3ccc(C)c(Oc4ccc5c(c4)CC(=O)N5)c3)cc2C(F)(F)F)CC1
remaining binding (binding; competition with immobilised ligand; 1 µM): 100%

Cc1c[nH]c2nccc(Oc3c(F)cc(Nc4cc(Cl)nc(N)n4)cc3F)c12
remaining binding (cell-free assay; competition with immobilised ligand; 0.1 µM): 83%

CN(C)c1nccc(-c2cnc3ncccn23)n1
remaining binding (binding; 1 µM): 75%

O=C(Nc1c[nH]nc1C(=O)NC1CCNCC1)c1cc(F)cc(F)c1
remaining binding (binding; competition with immobilised ligand; 1 µM): 88%

c1cncc(-c2cccc(Nc3nccc(NC4CCCCC4)n3)c2)c1
remaining binding (binding; competition with immobilised ligand; 10 µM): 97%

CN([C@@H]1CCc2c(CC(=O)O)c3cc(S(C)(=O)=O)ccc3n2C1)S(=O)(=O)c1ccc(F)cc1
remaining binding (cell-free assay; competition with immobilised ligand; 1 µM): 74%

CN(CCCC(F)(F)F)c1nccc(-c2cnn3ncccc23)n1
remaining binding (binding; 1 µM): 100%

O=C(c1ccc(Nc2ncc(Cl)c(-c3cc4ccccc4s3)n2)cc1)N1CCC(N2CCCC2)CC1
remaining binding (binding; competition with immobilised ligand; 1 µM): 100%

N[C@H]1CCN(c2nccc(-c3cnn4ncccc34)n2)C1
remaining binding (binding; 1 µM): 91%

CN(C)C(=O)Cn1cc(-c2nc([C@@](C)(c3ccc(-c4cnc(N)nc4)cc3)C3CC3)no2)cn1
remaining binding (cell-free assay; competition with immobilised ligand; 1 µM): 78%

COc1cnc(Nc2cccc(S(N)(=O)=O)c2)nc1N1CCN(c2ccccc2)C(=O)C1
remaining binding (binding; competition with immobilised ligand; 1 µM): 93%
